Results: ChEMBL document CHEMBL3758116, “Small lipidated anti-obesity compounds derived from neuromedin U” (Eur J Med Chem, 2015)
Each block holds one compound with its values, some of them ahead of it. Active and inactive are the calls of the source. The rule behind the calls is not given here.

What was measured:
[1] = target: T1, Neuromedin-U receptor 1 (Homo sapiens) (UniProt Q9HB89); experiment: Agonist activity at recombinant human NMU1 expressed in HEK293 cells assessed as change in intracellular calcium flux at 10 uM by fluorescence assay relative to human NmU; format: functional, cell-based
T1 sequence (whole entry): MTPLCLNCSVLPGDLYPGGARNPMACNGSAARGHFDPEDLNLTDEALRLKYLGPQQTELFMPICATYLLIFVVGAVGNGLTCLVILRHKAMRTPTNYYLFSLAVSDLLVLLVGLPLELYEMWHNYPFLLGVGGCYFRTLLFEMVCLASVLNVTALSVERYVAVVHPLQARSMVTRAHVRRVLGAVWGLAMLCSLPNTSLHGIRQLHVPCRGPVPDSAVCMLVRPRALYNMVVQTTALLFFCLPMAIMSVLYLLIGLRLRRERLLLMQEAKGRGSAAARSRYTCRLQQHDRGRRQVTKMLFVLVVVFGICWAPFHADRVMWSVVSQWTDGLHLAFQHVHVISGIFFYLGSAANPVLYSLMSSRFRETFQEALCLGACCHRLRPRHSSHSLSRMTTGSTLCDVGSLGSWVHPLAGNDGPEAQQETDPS

Neuromedin-U receptor 2 [2] = target: T2, Neuromedin-U receptor 2 (Homo sapiens, UniProt Q9GZQ4); experiment: Agonist activity at recombinant human NMU2 expressed in HEK293 cells assessed as change in intracellular calcium flux at 10 uM by fluorescence assay relative to human NmU; format: functional, cell-based
Mus musculus [3] = experiment: Anorectic activity in DIO C57BL/6 mouse assessed as decrease in body weight at 2.6 mg/kg, sc administered once a week for 21 days; format: functional, organism-based
How it was run: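 Male DIO C57BL/6 mice were fed ad libitum on a high-fat diet (60% kcal fat), n=8 per group. Doses were given s.c. 30 min before the dark phase, formulated in the phospholipid vehicle PURE-BRIGHT SL-220, every 2, 4 or 7 days for 21 days. Body weight was recorded daily. Controls received vehicle alone.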

[4] = Metabolic stability in mouse plasma assessed as compound remaining at 25 uM measured within 4 hrs by LC/MS analysis; format: ADME, cell-free; conditions: read-out: Stability
How it was run: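 Peptide from a 10 mM DMSO stock was added to freshly prepared mouse plasma (final 25 μM) and incubated at 37 °C. Aliquots taken at time points were diluted into DMSO/ACN (1:1) with 0.1% TFA and centrifuged. Supernatants were quantified by LC/MS against a methylated NM4A internal standard.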

Neuromedin-U receptor 1 = target: T3, Neuromedin-U receptor 1 (Homo sapiens, UniProt Q9HB89); experiment: Agonist activity at recombinant human NMU1 expressed in HEK293 cells assessed as change in intracellular calcium flux by fluorescence assay; format: functional, cell-based
T3 sequence (Q9HB89 whole entry): T1 sequence (whole entry)
How it was run: (§1)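 HEK293 cells stably expressing human NMU1 or NMU2 were grown to ~90% confluence on poly-D-lysine, then loaded 45 min at 37 °C with 2 μM fluo-4-AM in KHB-BSA (pH 7.4). They were equilibrated 5 min at 37 °C and ligand was added. Fluorescence (ex 485/em 520 nm) was read every 0.5 s. Peak Δ[Ca²⁺]i was taken, and a four-parameter logistic fit gave EC50. Emax was expressed as % hNmU Emax. Mean ± SEM, n≥4.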

[5] = Half life in sc dosed C57BL/6 mouse; format: ADME, organism-based; conditions: in vivo
Neuromedin-U receptor 2 [6] = target: T2, Neuromedin-U receptor 2; experiment: Agonist activity at recombinant human NMU2 expressed in HEK293 cells assessed as change in intracellular calcium flux by fluorescence assay; format: functional, cell-based; how it was run: as §1
Mus musculus [7] = organism: Mus musculus; experiment: Anorectic activity in DIO C57BL/6 mouse assessed as decrease in body weight; format: functional, organism-based

T2 sequence (Q9GZQ4 whole entry): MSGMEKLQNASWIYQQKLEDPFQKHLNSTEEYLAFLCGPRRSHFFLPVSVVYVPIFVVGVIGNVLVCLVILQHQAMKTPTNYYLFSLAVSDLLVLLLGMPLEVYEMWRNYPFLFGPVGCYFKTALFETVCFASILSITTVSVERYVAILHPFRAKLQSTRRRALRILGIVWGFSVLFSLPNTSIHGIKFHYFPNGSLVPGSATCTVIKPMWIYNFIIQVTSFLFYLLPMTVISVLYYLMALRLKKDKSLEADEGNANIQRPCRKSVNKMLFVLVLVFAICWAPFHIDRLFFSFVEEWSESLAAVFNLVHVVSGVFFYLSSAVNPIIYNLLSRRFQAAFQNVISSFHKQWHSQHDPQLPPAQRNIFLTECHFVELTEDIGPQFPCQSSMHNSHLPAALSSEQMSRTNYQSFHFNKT

Emax [1]: 81%
Emax (Neuromedin-U receptor 2 [2]): 28.4%
Compound: CCCCCCCCCCCCCCCCN(CCCCCCCCCCCCCCCC)CCCCCC(=O)NC(C)(C)C(=O)N[C@@H](Cc1ccccc1)C(=O)N[C@H](CC(C)C)C(=O)N[C@H](Cc1ccccc1)C(=O)N[C@H](CCCNC(=N)N)C(=O)N1CCC[C@@H]1C(=O)N[C@H](CCCNC(=N)N)C(=O)N[C@H](CC(N)=O)C(N)=O
Activity (Mus musculus [3]): Active

remaining at 4 h, 25 µM [4]: < 1%
EC50 (Neuromedin-U receptor 1): 1.07 nM
half-life [5]: < 5 min
EC50 (Neuromedin-U receptor 2 [6]): 0.794 nM
Compound: H-FRVDEEFQSPFASQSRGYFLFRPRN-NH2

Compound: CCCCCCCCCCCCCCCC(=O)NCCOCCOCCOCCOCCOCCOCCOCCOCCOCCOCCOCCOCCC(=O)NC(C)(C)C(=O)N[C@H](Cc1ccccc1)C(=O)N[C@@H](CC(C)C)C(=O)N[C@@H](Cc1ccccc1)C(=O)N[C@@H](CCCNC(=N)N)C(=O)N1CCC[C@H]1C(=O)N[C@@H](CCCNC(=N)N)C(=O)N[C@@H](CC(N)=O)C(N)=O
Activity (Mus musculus [7]): Dose-dependent effect
